Screens: PubChem, The Scripps Research Institute Molecular Screening Center
Sampled rows, rich in hits. Any-hit rate of the full collection: about 2.3%.
V1aR counter: activates human V1a receptor in oxytocin agonist counter-screen | P37288 | CHO-V1R cells, Fluo-8 calcium fluorescence, agonist mode; 0% DMSO, 100% 3 nM vasopressin | activation, % at 3 µM | hit rate 0.25% among 320,000 | AID 2797;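 active = activation above the mean activation of all tested compounds plus 3 SD, per screening run, cut at about 20% in these data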;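 also: signal is peak over basal fluorescence ratio across a 100 second FLIPR read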
Target sequence (P37288 whole entry, looked up): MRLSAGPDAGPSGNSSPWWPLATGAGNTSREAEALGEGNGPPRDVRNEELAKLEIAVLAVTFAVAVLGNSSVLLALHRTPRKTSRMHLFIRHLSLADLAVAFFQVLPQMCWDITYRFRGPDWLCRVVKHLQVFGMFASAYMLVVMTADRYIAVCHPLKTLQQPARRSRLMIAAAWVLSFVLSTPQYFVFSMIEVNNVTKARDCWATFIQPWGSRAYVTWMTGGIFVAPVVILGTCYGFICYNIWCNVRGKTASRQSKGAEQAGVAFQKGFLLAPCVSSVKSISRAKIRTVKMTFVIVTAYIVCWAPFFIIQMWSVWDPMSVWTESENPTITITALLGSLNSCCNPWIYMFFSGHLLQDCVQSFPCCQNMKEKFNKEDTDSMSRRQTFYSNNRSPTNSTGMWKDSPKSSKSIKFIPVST
OXTR potentiate: potentiators of human oxytocin receptor; P30559; CHO-OTR cells, Fluo-8 calcium fluorescence, potentiator mode; 0% = oxytocin EC15, 100% = EC100; activation, % at 3 µM; hit rate 0.061% among 320,000; AID 2445;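 active = activation above that plate's cutoff, the mean activation of tested compounds plus 3 SD, cut at about 6.6% in these data, passing the limit was not always enough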;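 also: 100% uses oxytocin at 75 nM as the full agonist control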
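Material: human OTR in CHO cells. Compound: 3.0 µM, one dose. Timing: compound 6 min at room temperature before oxytocin, 100 s read. Evaluation: % activation of max/min ratio relative to oxytocin controls. Replication: single well per compound, singlicate. Signal: Fluo-8 calcium dye fluorescence.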
TAAR1 antagonist: antagonists of human TAAR1 | inhibition, % at 3 µM | Q96RJ0 | hit rate 1.5% among 360,000 | CHO RD-HGA16 TAAR1, Fluo-8 calcium fluorescence, antagonist;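 active = inhibition above a per-plate cutoff, the mean inhibition of test compounds on that plate plus 3 SD, cut at about 49% in these data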;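 also: 0% = DMSO plus EC80 beta-PEA response and 100% = DMSO alone without agonist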
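Test system: CHO RD-HGA16 cells bearing hTAAR1 | Reagent: β-PEA, EC80 | Compound dosing: 3 µM, single point | Schedule: Dye loading 75 min at 37 °C, then 30 min room temperature | Signal: Calcium fluorescence with Fluo-8 | Evaluation: Percent inhibition of PEA-evoked calcium signal, max/basal emission ratio | Control set: DMSO-only wells and EC80 β-PEA-stimulated wells | Repeats: Singlicate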
TAAR1 ag: agonists of human TAAR1 | CHO RD-HGA16 TAAR1, Fluo-8 calcium fluorescence; vehicle wells 0%, saturating PEA agonist 100% | Q96RJ0 | AID 624467 | activation, % at 3 µM | hit rate 0.99% among 360,000;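 active = activation above the mean activation of all test compounds in the run plus 3 SD, cut at about 38% in these data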
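test system = CHO RD-HGA16 cells carrying human TAAR1 plus Gα16 | schedule = 17-24 h seeding, 75 min 37 °C dye, 30 min RT | compound dosing = 3 µM single concentration | control set = DMSO and PEA EC100 | replicates = n 1 | signal = Fluo-8 fluorescence, 5 s baseline then 140 s kinetic read | measure = percent activation vs PEA EC100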
OXTR agonist: agonists of human oxytocin receptor; P30559; CHO-OTR cells, Fluo-8 calcium fluorescence; normalized: DMSO 0%, oxytocin 100%; activation, % at 3 µM; hit rate 0.32% among 320,000; AID 2435;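 active = activation above the mean of all tested compounds plus 3 SD, cutoff set per screening run, cut at about 20% in these data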;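 also: peak over basal fluorescence ratio from a 100 s FLIPR kinetic read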
nonsel antag count: nonselective antagonism, TAAR1 counter-screen | inhibition, % at 3 µM | shares compounds with TAAR1 antagonist | hit rate 77% among 2,400 | counterscreen cell line, calcium fluorescence, antagonist mode; in the data active = inhibition above about 22%;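 also: CHO-Ga16 host cells stimulated with ATP at an EC80 level; 0% = agonist EC80 plus vehicle and 100% = vehicle without agonist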
TAAR1 ant conf: human TAAR1 antagonism, confirmed; inhibition, % at 3 µM; AID 651785; hit rate 40% among 2,400; TAAR1-expressing cells, fluorescence antagonist read-out; shares compounds with TAAR1 antagonist; in the data active = inhibition above about 49%;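 also: CHO-Ga16 host cells challenged with agonist PEA near its EC80; 0% = agonist at EC80 plus vehicle and 100% = vehicle with no agonist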
Ga16 nonsel ag: nonselective Ga16 agonist in TAAR1 antagonist counter-screen | shares compounds with TAAR1 antagonist | Ga16-expressing cells, calcium fluorescence, agonist counterscreen | activation, % at 3 µM | hit rate 18% among 2,400; in the data active = activation above about 12%;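 also: 0% = vehicle wells and 100% = saturating stimulus response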
TAAR1 ag counter: activates human TAAR1 in antagonist counter-screen. shares compounds with TAAR1 antagonist. hit rate 2% among 2,400. hTAAR1 cell line, fluorescence activation, agonist mode. AID 651955. activation, % at 3 µM; in the data active = activation above about 37%;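 also: CHO cells stably expressing TAAR1 with calcium dye readout; 0% = DMSO vehicle and 100% = full agonist response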
* = called active by the depositor; . = not tested or not shown.

SMILES | V1aR counter | OXTR potentiate | TAAR1 antagonist | TAAR1 ag | OXTR agonist | nonsel antag count | TAAR1 ant conf | Ga16 nonsel ag | TAAR1 ag counter
N=C1/C(=C\c2ccc(-c3cccc(Cl)c3)o2)C(=O)N=C2SC=C(c3ccccc3)N12 | -1.6 | -9.3 | 6.4 | -0.4 | -1.3 | . | . | . | .
COc1ccc(C2=NOC(Cn3nc(C(=O)NCc4ccccc4OC)cc3-c3ccccc3)C2)cc1 (configuration not stated) | 2.1 | -15.0 | 68.2* | 16.4 | 3.6 | 32.6* | 52.8* | 9.6 | 5.6
CCN1C(=O)N[C@@H](c2cccc(C(F)(F)F)c2)C(C(=O)OC)=C1C | -0.3 | -11.0 | 1.0 | 8.8 | -2.5 | . | . | . | .
CCOc1cc(/C=C/C(=O)NCCc2ccc(S(N)(=O)=O)cc2)ccc1OCC(C)C | -0.5 | -2.2 | 76.4* | 6.1 | -0.2 | 24.8* | 38.7 | 4.7 | 0.9
CCOc1ccccc1N1CCN(C(=O)c2cc(-c3cc(OC)ccc3OC)nc3ccccc23)CC1 | 1.6 | -8.9 | 73.4* | 3.9 | -0.3 | 20.7 | 42.9 | 6.2 | 4.3
Cc1cccc(-c2noc(CCC(=O)NCc3ccccc3)n2)c1 | 0.1 | -0.9 | 105.6* | 7.7 | 1.3 | 13.2 | 4.0 | 7.5 | 11.7
CCOC(=O)c1sc(NC(=O)C(CC)OC(=O)C(CC(C)C)NC(=O)c2ccccc2)nc1C (configuration not stated) | 1.1 | -10.6 | 65.5* | 11.3 | 0.4 | 38.6* | 56.9* | 7.1 | 4.2
COC(=O)[C@]1(C)CCC[C@@]2(C)C3CC[C@@]4(C)C[C@]3(CCC21)CC(=O)N4Cc1ccc(OC)cc1 (some centres not stated) | 0.2 | -4.5 | 11.6 | 9.4 | -0.9 | . | . | . | .
COC(=O)C1(CC2CC(c3cccc(Br)c3)=NO2)CCN(C(=O)OC(C)(C)C)CC1 (configuration not stated) | 3.4 | -14.3 | 71.0* | 11.6 | -1.6 | 29.3* | 63.8* | 5.0 | 6.7
CCCCC1OC(CCc2ccccc2)CC2=C1C(=O)OC(C)(C)O2 (configuration not stated) | . | . | -1.4 | 2.9 | . | . | . | . | .
Cc1ccccc1CNC(=O)/C=C\C(=O)O | -0.1 | 2.9 | -12.7 | 32.8 | 0.9 | . | . | . | .
CCOC(=O)C1=C(C)NC(C)=C(C(=O)OCC)C1C(=O)OCC(N)=O | 0.4 | -1.9 | -14.8 | 0.2 | 0.9 | . | . | . | .
Cc1ccccc1OCCn1ccnc1 | 1.2 | -1.7 | 2.5 | 1.4 | 0.8 | . | . | . | .
CC(C)C(=O)NC(=S)Nc1ccccc1N1CCN(C(=O)c2ccccc2)CC1 | 1.5 | -17.9 | 77.9* | 18.5 | -0.1 | 38.4* | 59.6* | 13.9* | 16.6
CCO[C@@H]1OC(C(=O)NCc2ccccc2)=C[C@H](c2coc3ccccc3c2=O)[C@H]1CCCO | 1.2 | -15.9 | 50.0* | 10.5 | 0.7 | 11.2 | 23.6 | 3.0 | 6.1
CC(C)(C)c1ccc(S(=O)(=O)N2CCN(C(=O)C(=O)c3cccc(C(F)(F)F)c3)CC2)cc1 | . | . | 7.3 | -1.0 | . | . | . | . | .
CC(C)(C)OC(=O)N1CCN(C(=O)c2[nH]cnc2C(=O)N[C@@H](Cc2ccccc2)C(=O)OCc2ccccc2)CC1 | -0.8 | -4.4 | 68.9* | 23.7 | -0.1 | 22.7* | 45.3 | 6.6 | 6.7
N#C/C(=C\c1ccc(-c2ccc(F)cc2)o1)C(=O)Nc1nc(-c2cccs2)cs1 | -0.1 | -9.8 | -8.8 | 0.1 | -0.7 | . | . | . | .
Cc1ccc(C(=O)Nc2cccc(C(=O)N/N=C/c3ccccc3F)c2)cc1 | 11.0 | -16.7 | 65.5* | 12.7 | 6.3 | 29.6* | 48.2 | 7.8 | 3.5
CCc1noc(C)c1C(=O)Nc1nc(-c2ccc(NC(C)=O)cc2)cs1 | 4.8 | -5.6 | 69.7* | 17.7 | 0.7 | 28.9* | 48.1 | 21.8* | 30.6
